ChEMBL document CHEMBL5046323, “Discovery of Phospholipase D Inhibitors with Improved Drug-like Properties and Central Nervous System Penetrance” (ACS Med Chem Lett, 2022)

Key:
[1] = Microsomal stability in rat liver microsomes assessed as intrinsic clearance; format: ADME, Microsome; details: read-out: CLH
Procedure, shortened: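 Intrinsic clearance (CLint) determined in rat or human liver microsomes.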

[2] = Clearance in iv dosed rat administered as cassette dose; format: ADME, organism-based; details: in vivo
Procedure, shortened: (§1)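 Rat IV clearance from cassette dosing; unbound clearance calculated as CL/fu.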

[3] = Unbound clearance in iv dosed rat administered as cassette dose; format: ADME, organism-based; details: in vivo; procedure, shortened: as §1
BCRP = assay: Efflux ratio of apparent permeability from basolateral to apical side over apical to basolateral side in dog MDCK-BCRP cells; format: ADME, cell-based, Canis lupus familiaris
Cytochrome P450 1A2 = molecular target: T1, Cytochrome P450 1A2 (Homo sapiens, UniProt P05177); assay: Inhibition of CYP1A2 (unknown origin); format: ADME
T1 sequence (P05177 whole entry): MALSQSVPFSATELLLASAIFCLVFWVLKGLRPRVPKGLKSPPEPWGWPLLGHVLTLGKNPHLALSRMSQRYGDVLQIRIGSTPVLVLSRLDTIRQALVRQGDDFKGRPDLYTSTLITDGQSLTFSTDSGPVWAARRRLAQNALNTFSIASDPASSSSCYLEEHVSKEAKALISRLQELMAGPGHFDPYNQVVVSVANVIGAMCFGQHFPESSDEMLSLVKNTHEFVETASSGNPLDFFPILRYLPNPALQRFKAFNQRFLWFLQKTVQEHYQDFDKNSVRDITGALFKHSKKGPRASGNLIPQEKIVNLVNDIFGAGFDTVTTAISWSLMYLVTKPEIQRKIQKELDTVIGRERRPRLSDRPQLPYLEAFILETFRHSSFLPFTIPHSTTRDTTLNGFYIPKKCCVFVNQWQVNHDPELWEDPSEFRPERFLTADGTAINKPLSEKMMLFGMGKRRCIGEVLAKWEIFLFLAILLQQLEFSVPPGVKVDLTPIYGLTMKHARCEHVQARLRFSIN

Cytochrome P450 2C9 = Cytochrome P450 2C9 (Homo sapiens, UniProt P11712); assay: Inhibition of CYP2C9 (unknown origin); format: ADME
Cytochrome P450 2C9, sequence (P11712 whole entry): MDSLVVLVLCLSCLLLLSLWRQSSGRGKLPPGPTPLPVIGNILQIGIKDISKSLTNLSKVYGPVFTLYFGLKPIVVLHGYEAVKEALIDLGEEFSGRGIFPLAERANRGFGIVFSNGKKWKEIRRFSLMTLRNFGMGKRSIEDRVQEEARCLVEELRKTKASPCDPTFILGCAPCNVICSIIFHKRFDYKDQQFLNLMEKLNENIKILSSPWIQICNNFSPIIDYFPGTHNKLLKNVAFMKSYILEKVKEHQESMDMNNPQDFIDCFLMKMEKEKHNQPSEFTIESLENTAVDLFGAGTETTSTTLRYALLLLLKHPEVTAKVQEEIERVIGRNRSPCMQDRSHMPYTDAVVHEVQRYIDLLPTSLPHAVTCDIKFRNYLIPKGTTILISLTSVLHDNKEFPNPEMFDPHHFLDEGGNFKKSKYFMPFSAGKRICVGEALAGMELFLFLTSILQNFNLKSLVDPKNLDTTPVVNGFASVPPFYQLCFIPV

[4] = molecular target: Voltage-gated inwardly rectifying potassium channel KCNH2 (Homo sapiens, UniProt Q12809); assay: Inhibition of human ERG; format: toxicity
Voltage-gated inwardly rectifying potassium channel KCNH2, sequence (Q12809 whole entry): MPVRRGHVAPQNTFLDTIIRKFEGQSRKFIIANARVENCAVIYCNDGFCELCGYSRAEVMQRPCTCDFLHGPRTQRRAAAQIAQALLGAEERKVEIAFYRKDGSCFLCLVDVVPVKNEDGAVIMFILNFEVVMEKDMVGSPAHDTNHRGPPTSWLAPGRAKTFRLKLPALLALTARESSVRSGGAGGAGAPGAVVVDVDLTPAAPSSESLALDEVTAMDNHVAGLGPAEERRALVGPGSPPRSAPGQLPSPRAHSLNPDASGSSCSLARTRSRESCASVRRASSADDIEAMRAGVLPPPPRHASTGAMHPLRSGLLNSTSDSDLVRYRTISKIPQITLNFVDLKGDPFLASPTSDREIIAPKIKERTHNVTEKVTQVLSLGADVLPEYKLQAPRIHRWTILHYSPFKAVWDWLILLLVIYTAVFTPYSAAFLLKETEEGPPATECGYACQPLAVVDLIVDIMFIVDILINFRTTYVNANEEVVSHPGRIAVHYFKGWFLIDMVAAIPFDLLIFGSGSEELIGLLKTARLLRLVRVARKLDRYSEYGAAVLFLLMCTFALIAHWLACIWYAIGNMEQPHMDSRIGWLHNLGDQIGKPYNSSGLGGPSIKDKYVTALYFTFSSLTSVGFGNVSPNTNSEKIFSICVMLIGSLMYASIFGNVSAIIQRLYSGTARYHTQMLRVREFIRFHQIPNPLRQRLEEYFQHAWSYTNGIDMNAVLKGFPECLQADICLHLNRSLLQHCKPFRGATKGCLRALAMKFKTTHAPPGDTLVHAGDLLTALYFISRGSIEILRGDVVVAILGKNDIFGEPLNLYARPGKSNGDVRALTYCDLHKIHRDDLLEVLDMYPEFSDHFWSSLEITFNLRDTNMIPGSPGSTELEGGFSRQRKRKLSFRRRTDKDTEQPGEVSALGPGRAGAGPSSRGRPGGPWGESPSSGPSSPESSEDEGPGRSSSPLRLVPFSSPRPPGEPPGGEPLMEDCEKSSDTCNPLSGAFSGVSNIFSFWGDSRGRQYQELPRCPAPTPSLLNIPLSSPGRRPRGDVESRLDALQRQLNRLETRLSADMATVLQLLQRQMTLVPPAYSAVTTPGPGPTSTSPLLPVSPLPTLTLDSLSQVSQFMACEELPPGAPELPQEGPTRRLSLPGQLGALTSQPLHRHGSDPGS

[5] = Plasma protein binding in rat assessed as unbound fraction; format: ADME, cell-free
[6] = Plasma protein binding in sc dosed C57BL/6 mouse by LC-MS/MS analysis; format: ADME, organism-based; details: in vivo
[7] = Plasma protein binding in sc dosed C57BL/6 mouse assessed as unbound fraction by LC-MS/MS analysis; format: ADME, organism-based; details: in vivo
[8] = Drug concentration in sc dosed C57BL/6 mouse liver measured after 15 mins by LC-FTICR-MS analysis; format: ADME, organism-based; details: read-out: Ct
Procedure, shortened: (§2)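 Mice dosed subcutaneously at 10 mg/kg 15, 30 or 60 min before injection of 1-butanol-d10; tissues (liver, brain) collected 15 min after butanol injection for compound levels.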

[9] = Unbound brain concentration in sc dosed C57BL/6 mouse measured after 15 mins by LC-FTICR-MS analysis; format: ADME, organism-based; details: in vivo, 0.25 h; procedure, shortened: as §2
[10] = Unbound brain concentration in sc dosed C57BL/6 mouse measured after 30 mins by LC-FTICR-MS analysis; format: ADME, organism-based; details: in vivo, 0.5 h; procedure, shortened: as §2
[11] = Unbound brain concentration in sc dosed C57BL/6 mouse measured after 60 mins by LC-FTICR-MS analysis; format: ADME, organism-based; details: in vivo, 1 h; procedure, shortened: as §2

Question: Which results are given for C[C@@H]1CN(C(=O)[C@H](C)N2CCC(n3c(=O)[nH]c4ccccc43)CC2)C[C@@H](C)N1?
Answer: CLint scaled [1]: 64 mL/min/kg; clearance [2]: 28 mL/min/kg; CL free [3]: 84 mL/min/kg; efflux ratio (BCRP): 1.2; IC50 (Cytochrome P450 1A2): > 10 µM; IC50 (Cytochrome P450 2C9): > 10 µM; IC50 [4]: > 30 µM; Fu [5]: 10.8%; PPB [6]: 17.2%; Fu [7]: 17.5%; concentration at 0.25 h [8]: 4550 ng/g; Drug uptake(free) [9]: 38.1 nM; Drug uptake(free) [10]: 49.5 nM; Drug uptake(free) [11]: 53.2 nM
